Laboratory results reported in publication PMC5532717 (ACS Central Science, 2017).

What was measured:
human α-glucosidase GAA = human α-glucosidase GAA (Homo sapiens, UniProt P10253); assay: In vitro apparent IC50, recombinant GAA; type: biochemical
How it was run: (§1)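 The enzyme source was GBA2-overexpressing HEK293T lysate or recombinant human GAA. It was preincubated 30 min at 37 °C with a range of test compound concentrations, then transferred into 4-MU glucoside substrate mixture to measure residual activity. Quenched with 1 M NaOH–glycine pH 10.3; 4-MU fluorescence at λex 366/λem 445 nm. Apparent IC50 is the mean of three technical replicates.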

[1] = Solvolytic stability in McIlvaine buffer pH 4.0 by NMR; type: physicochemical; conditions: McIlvaine buffer pH 4.0, room temperature, 24 h, 1H NMR
human β-glucosidase GBA1 = target: T1, human β-glucosidase GBA1 (Homo sapiens, UniProt P04062, R534H); assay: In vitro apparent IC50, recombinant GBA1; type: biochemical
T1 sequence (P04062 40-536 R534H): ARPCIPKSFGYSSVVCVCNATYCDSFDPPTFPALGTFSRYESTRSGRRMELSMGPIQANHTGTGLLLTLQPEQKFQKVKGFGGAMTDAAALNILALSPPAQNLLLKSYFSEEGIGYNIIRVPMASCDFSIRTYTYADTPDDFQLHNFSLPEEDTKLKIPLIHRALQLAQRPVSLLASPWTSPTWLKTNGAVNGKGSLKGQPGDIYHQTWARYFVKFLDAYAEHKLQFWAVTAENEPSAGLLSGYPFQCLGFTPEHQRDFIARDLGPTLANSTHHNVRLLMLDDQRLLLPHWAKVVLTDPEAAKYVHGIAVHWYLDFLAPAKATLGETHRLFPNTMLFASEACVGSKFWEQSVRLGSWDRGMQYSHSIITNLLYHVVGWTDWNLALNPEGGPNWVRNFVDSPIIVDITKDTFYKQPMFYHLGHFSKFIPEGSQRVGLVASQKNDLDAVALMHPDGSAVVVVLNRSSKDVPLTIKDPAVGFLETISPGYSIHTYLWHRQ
How it was run: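 Recombinant human GBA1 (Cerezyme) preincubated with a range of test compound concentrations for 30 min at 37 °C, then added to 4-MU-Glc substrate mixture to measure residual activity. Reaction quenched with 1 M NaOH–glycine (pH 10.3); 4-MU fluorescence read at λEX 366 / λEM 445 nm. Apparent IC50 is the mean of three technical replicates.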

GBA2 = target: T2, GBA2 (Homo sapiens, UniProt Q9HCG7); assay: In vitro apparent IC50, GBA2 overexpressing HEK293T lysate, 4-MU-β-Glc; type: biochemical
T2 sequence (Q9HCG7 1-927): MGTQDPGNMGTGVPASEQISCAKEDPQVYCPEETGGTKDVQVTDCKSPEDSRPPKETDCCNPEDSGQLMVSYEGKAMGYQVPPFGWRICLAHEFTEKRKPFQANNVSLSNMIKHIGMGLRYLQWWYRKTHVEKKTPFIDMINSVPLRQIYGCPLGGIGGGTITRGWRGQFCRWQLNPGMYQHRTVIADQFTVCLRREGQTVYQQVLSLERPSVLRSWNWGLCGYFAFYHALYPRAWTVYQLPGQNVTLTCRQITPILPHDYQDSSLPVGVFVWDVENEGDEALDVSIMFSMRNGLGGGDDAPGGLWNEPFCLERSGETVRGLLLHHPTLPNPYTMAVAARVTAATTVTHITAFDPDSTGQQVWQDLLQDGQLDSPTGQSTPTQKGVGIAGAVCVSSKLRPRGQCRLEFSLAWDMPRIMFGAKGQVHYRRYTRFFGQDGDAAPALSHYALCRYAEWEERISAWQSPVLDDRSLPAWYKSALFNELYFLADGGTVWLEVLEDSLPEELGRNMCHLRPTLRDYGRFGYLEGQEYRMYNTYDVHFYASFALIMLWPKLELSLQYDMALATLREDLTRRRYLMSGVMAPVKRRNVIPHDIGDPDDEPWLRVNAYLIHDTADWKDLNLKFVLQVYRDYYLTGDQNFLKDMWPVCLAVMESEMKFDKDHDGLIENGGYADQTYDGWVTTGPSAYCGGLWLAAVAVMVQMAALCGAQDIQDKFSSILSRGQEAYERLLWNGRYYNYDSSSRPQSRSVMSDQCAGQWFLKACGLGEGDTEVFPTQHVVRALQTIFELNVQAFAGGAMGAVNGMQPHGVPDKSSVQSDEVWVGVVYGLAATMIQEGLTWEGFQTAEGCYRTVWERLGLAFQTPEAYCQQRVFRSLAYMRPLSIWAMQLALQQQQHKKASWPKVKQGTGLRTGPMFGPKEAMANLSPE
How it was run: as §1

GBA1 = target: T3, GBA1 (Mus musculus, UniProt P17439); assay: Competitive ABPP against probe 13 in mouse gastrointestinal lysate; type: biochemical; conditions: mouse intestine lysate, 1 h at 37 °C
T3 sequence (P17439 20-515): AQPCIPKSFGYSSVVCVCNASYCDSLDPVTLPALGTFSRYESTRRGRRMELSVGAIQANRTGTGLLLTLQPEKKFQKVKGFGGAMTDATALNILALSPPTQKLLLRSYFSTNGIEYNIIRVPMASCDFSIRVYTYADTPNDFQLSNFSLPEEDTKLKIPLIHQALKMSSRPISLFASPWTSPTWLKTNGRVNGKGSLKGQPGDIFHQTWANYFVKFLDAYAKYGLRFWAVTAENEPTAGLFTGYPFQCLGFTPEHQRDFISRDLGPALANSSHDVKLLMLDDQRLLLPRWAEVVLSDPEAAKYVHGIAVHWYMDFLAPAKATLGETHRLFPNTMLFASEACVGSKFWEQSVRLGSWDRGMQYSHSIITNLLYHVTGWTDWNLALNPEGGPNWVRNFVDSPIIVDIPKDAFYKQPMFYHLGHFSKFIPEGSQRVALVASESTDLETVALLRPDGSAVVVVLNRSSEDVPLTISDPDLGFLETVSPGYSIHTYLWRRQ
How it was run: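 Mixed mouse duodenum, jejunum and ileum homogenates were made in 25 mM potassium phosphate pH 6.5 with protease inhibitors (40 μg protein). Held 5 min on ice in McIlvaine buffer pH 4 or 7. Incubated 1 h at 37 °C with test compound (final 150 to 0.005 μM, plus 0), then probe 13 for 30 min at 37 °C. Boiled in Laemmli buffer, 10% SDS–PAGE, Cy5 fluorescence scan.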

IC50 (human α-glucosidase GAA): 0.082 ± 0.001 µM | solvolytic stability (spontaneous hydrolysis) [1]: no spontaneous hydrolysis | IC50 (human β-glucosidase GBA1): > 100 µM | IC50 (GBA2): > 100 µM | competition of off-target probe 13 labeling of GBA1 (GBA1): not outcompeted
SMILES: O=S1(=O)O[C@@H]2[C@H](O)[C@@H](O)[C@H](O)[C@@H](CO)[C@@H]2O1 [Compound 5, 1,6-epi-cyclophellitol cyclosulfate]
